Only some compounds are listed: those with a hit (about 0.72% of all), similar ones and a draw of the others.
Yeast superoxide = reduction of superoxide in aged yeast, primary screen, HTS; S. cerevisiae aged cells, superoxide DHE fluorescence; hits give low values; superoxide response (% of plate mean), % at 10 µM; 0.18% of 330,000 active; AID 2690, 2010;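 active means superoxide response under a set limit, about three screen SD below normal, cut at about 65% in these data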;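 further: yeast aged for seven days with compound at 30 °C before DHE staining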
GSK3B inh = human GSK3beta kinase inhibitors, primary screen, biochemical, cell-free homogeneous, HTS. GST-GSK3beta kinase, ADP-Glo luminescence, 60 min; hits give low values. AID 2097, 2009. 0.038% of 300,000 active. activity score (negative = inhibition), % at 10 µM;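 active means more than half of replicate wells score below -50%, meaning over 50% inhibition versus plate controls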
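test system = GST-tagged human GSK3beta kinase, cell-free | reagent = 25 µM ATP with peptide substrate | dosing = one dose of 10 µM per compound | schedule = 60 min reaction, RT | detection = luminescent ADP-Glo measurement of ADP formed | control set = DMSO neutral wells and GW8510 at 20 µM as positive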
GSK3 alpha inh = blockers of GSK3A enzyme activity – biochemical, luminescence, cell-free homogeneous, HTS, primary screen | Glycogen synthase kinase-3 alpha (Homo sapiens), P49840 | inhibition, % at 10 µM | GSK-3 alpha kinase, ADP-Glo luminescence, 60 min | 0.1% of 320,000 active;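 active means more than half of replicates show inhibition above 20%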;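 further: GST-tagged GSK-3 alpha with peptide substrate and 25 µM ATP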
STK33 inh = inhibitors of purified STK33 kinase, primary screen, biochemical, ADP-Glo luminescence, homogeneous, cell-free. Serine/threonine-protein kinase 33 (Homo sapiens), Q9BYT3. MBP phosphorylation. inhibition, % at 10 µM. 0.073% of 320,000 active;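 active means inhibition at or above 25%, using the most active replicate where run in duplicate; inactive means inhibition below 25%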
Target sequence (Q9BYT3 whole entry, looked up): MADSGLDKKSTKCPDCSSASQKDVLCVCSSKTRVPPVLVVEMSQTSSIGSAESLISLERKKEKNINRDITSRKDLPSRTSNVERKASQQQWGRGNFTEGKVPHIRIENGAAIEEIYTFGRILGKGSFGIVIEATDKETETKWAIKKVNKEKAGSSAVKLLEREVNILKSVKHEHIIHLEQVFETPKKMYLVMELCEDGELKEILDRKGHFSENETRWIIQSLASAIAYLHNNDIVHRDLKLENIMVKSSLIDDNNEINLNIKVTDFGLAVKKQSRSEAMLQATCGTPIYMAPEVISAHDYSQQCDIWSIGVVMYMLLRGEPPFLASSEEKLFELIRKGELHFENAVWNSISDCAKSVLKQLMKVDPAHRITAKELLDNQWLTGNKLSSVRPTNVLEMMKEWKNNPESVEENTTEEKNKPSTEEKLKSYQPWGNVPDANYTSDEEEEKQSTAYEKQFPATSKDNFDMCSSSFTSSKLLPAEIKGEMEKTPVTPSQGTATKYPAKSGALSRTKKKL
PolyA inh = polyadenylation inhibitors in yeast reporter cells, primary screen, luminescence, S. cerevisiae. 0.02% of 300,000 active. activity score, % at 12 µM. S. cerevisiae SKY197-pL101 polyadenylation reporter, beta-gal luminescence; efflux-impaired pdr1/pdr3 knockout yeast; score 100 = 6 SD above DMSO;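 active means lowest replicate activity score at least 50, where 100 means six control SD above control mean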;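 further: yeast exposed to compound for 9 h at 30 °C; higher score means more reporter readthrough which indicates perturbed polyadenylation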
AI-2 QS modul = Vibrio harveyi AI-2 quorum sensing modulators, primary screen, JMH597 strain, luminescence/OD600 ratio; activity change, % at 7.5 µM; 0.4% of 300,000 active; Vibrio harveyi JMH597 AI-2 luminescence/OD600 ratio, 9 h; hits give low values; strain lacks LuxN and CqsS sensors; 0 = neutral-control median; in the data active means activity change below about -75%, passing the limit was not always enough;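 further: luminescence divided by OD600 gain over 9 h not by final OD600 alone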
JMH597 growth = Vibrio harveyi growth inhibition, confirmation, counter-screen for AI-2 quorum sensing project, JMH597 strain, OD600 absorbance. 9 h; lacks LuxN and CqsS sensors. 1% of 750 active. shares compounds with AI-2 QS modul. growth inhibition, % at 7.5 µM;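 active means every replicate shows growth inhibition above 50%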
BB721 lum counter = luminescence inhibition in constitutive-on V. harveyi, confirmation, counter-screen for LuxS inhibitor project, strain BB721, luminescence readout. AID 2727, 2010. inhibition, % at 7.5 µM. Vibrio harveyi BB721 luminescence, 9 h. shares compounds with AI-2 QS modul. 95% of 750 active;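 active means inhibition above about 80% in every replicate, not just on average, limit read from the data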
BB721 growth = growth inhibition of V. harveyi BB721, confirmation, cytotoxicity control for AI-2 quorum sensing inhibitors, strain BB721, absorbance OD600; 3% of 750 active; AID 2728, 2010; Vibrio harveyi BB721 growth, 9 h; growth inhibition, % at 7.5 µM; shares compounds with AI-2 QS modul;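 active means every replicate shows growth inhibition above 50%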
AI-2 QS JMH597 = Vibrio harveyi AI-2 signaling luminescence modulation – JMH597 strain, confirmation | shares compounds with AI-2 QS modul | Vibrio harveyi JMH597 AI-2 quorum sensing luminescence, 9 h; luxN and CqsS knockout, AI-2 only | inhibition, % at 7.5 µM | 97% of 750 active;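 active means every replicate shows more than 75% inhibition of signal versus neutral control wells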
CR mimetic CP = superoxide lowering in aged yeast cells, confirmation, cherry picked compounds. shares compounds with Yeast superoxide. S. cerevisiae aging, superoxide DHE fluorescence; hits give low values. superoxide response (% of plate), % at 10 µM. 1% of 850 active;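 active means superoxide signal below 65% of the plate average of sample wells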;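 further: cells aged with compound for 7 days at 30 degrees C before staining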
DHE counter = DHE quenching or ROS scavenging interference in aged yeast, artefact control for yeast caloric restriction mimetic project, S. cerevisiae BY4741, flow cytometry. 850 tested, under 10 active. fluorescence response, % at 10 µM. shares compounds with Yeast superoxide. AID 435000, 2010. DHE fluorescence; hits give low values;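 active means fluorescence response below 15%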;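 further: lower means stronger quenching of DHE signal or ROS scavenging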
Hits are given with their value; - = inactive; . = no result shown.

SMILES	Yeast superoxide	GSK3B inh	GSK3 alpha inh	STK33 inh	PolyA inh	AI-2 QS modul	CR mimetic CP	DHE counter	others
COc1ccc(-n2c(O)c(C(C)=NCC3CCCO3)c(=O)[nH]c2=O)cc1 (configuration not stated)	55.8	-	-	-	-	-	-	-
CCC1(c2ccccc2)C(=O)NC(=O)NC1=O	-	.	.	.	.	.	.	.
CCC1=Nc2cc(C(=O)N3CCC4(CC3)OCCO4)ccc2Sc2ccc(C)cc21	-	-	-	-	-	-	.	.
CCC1(c2ccc(-c3ccccc3)cc2)C(=O)NC(=O)NC1=O	-	-	-	-	-	-90.1	.	.	JMH597 growth=-;BB721 lum counter=97.8;BB721 growth=-;AI-2 QS JMH597=98.3
CNc1ccc2nc3ccccc3[n+](C)c2c1	61.9	-	-	-	-	-	61.6	-
C[C@]12CCC3C(CC[C@@H]4[C@H]5O[C@H]5CC[C@]34C)C1CC[C@@H]2O (some centres not stated)	.	.	.	.	.	.	-	-
C[C@]12CCC(=O)C[C@H]1CC[C@@H]1[C@@H]2CC[C@]2(C)[C@@H](O)CC[C@@H]12	-	.	-	-	.	.	-	-
C[C@]12CCC3C(C[C@@H](O)[C@H]4C[C@@H](O)CC[C@]34C)C1CC[C@@H]2O (some centres not stated)	-	.	-	-	.	.	-	-
C[C@]12CCC3C(CC[C@H]4C[C@@H](O)CC[C@]34C)C1CCC2=O (some centres not stated)	62.7	.	-	-	.	.	-	-
N#Cc1ccc(NC(=O)CN2CCCCCC2)cc1Cl	-	-	-	-	-	-	.	.
C[C@]12CCC3C(CC[C@H]4C[C@@H](O)CC[C@]34C)C1[C@H]1CN=N[C@H]1[C@@H]2O (some centres not stated)	-	.	-	-	.	.	-	-
CC(=O)N1CN2CN(C1)CN(C(C)=O)C2	-	-	-	-	-	-	.	.
CC12CN3CC(C)(CN(C1)C3c1cccs1)C2=O (configuration not stated)	-	-	-	-	-	-	.	.
Nc1ccccc1C(=O)OCC(=O)c1ccc2c(c1)OCCO2	-	-	-	-	-	-	.	.
CN1CCC(C)(O)C2CCCCC21 (configuration not stated)	-	-	-	-	-	-	.	.
C[C@]12CCC3[C@@H](CC[C@@H]4C[C@H](O)CC[C@]34C)[C@@H]1CCC2=O (some centres not stated)	-	.	-	-	.	.	.	.
CN1CCN(c2nc(N)c(Br)c(Cl)n2)CC1	-	-	-	-	-	-	.	.
O=C(c1cc2cc(Cl)ccc2[nH]1)N1CCC2(CC1)OCCO2	-	-	-	-	-	-84.4	.	.	JMH597 growth=-;BB721 lum counter=96.4;BB721 growth=-;AI-2 QS JMH597=97.5
CCC(=NCc1cc(OC)cc(OC)c1)c1c(O)[nH]c(=O)[nH]c1=O	-	-	-	-	-	-	.	.
O=C(COC(=O)Cc1ccccc1)Nc1ccc(SC(F)F)cc1	-	-	-	-	.	-91.5	.	.	JMH597 growth=-;BB721 lum counter=94.4;BB721 growth=-;AI-2 QS JMH597=99.5
C[C@]12CC[C@H](N)CC1=CCC1C2CC[C@@]2(C)C1CC[C@@H]2O (some centres not stated)	-	.	-	-	.	.	.	.
C[C@]12CCC(=O)C=C1CCC1C2CC[C@@]2(C)C1CC[C@@H]2O (some centres not stated)	-	.	-	-	.	.	.	.
CC(C)(C)c1ccc(C(=O)C2CCCN(Cc3ccon3)C2)cc1 (configuration not stated)	-	-	-	-	-	-	.	.
C[C@]12CC[C@H](O)C[C@@H]1CC[C@@H]1[C@@H]2CC[C@]2(C)C(=O)CC[C@@H]12	-	-	-	-	-	-	.	.
O=C(c1ccc(-c2ccccc2)cc1)C1CCCN(Cc2ccn[nH]2)C1 (configuration not stated)	-	-	-	-	-	-83.7	.	.	JMH597 growth=-;BB721 lum counter=84.3;BB721 growth=-;AI-2 QS JMH597=91.0
SMILES	Yeast superoxide	GSK3B inh	GSK3 alpha inh	STK33 inh	PolyA inh	AI-2 QS modul	CR mimetic CP	DHE counter	others
O=C1CN(C(=O)COC(=O)Cc2ccccc2)c2ccccc2N1	-	-	-	-	-	-	.	.
CSCCC(NC(=O)CCC(=O)OC1CC[C@H]2[C@@H]3CC[C@H]4CC(=O)CC[C@]4(C)[C@H]3CC[C@]12C)C(=O)O (some centres not stated)	-	-	-	-	-	-	-	-
C[C@]12CCC3C(CC[C@H]4C[C@@H](O)CC[C@]34C)C1C[C@@H](Br)[C@H]2O (some centres not stated)	-	.	-	-	.	.	-	-
Cc1ccsc1C(=O)C1CCCN(Cc2ccn[nH]2)C1 (configuration not stated)	-	-	-	-	-	-	.	.
Cc1ccc[n+](CC(O)Cn2c3ccccc3c3ccccc32)c1 (configuration not stated)	52.3	-	-	-	-	-	-	-
C[C@]12CC[C@H]3[C@@H](CCC4=CC(=O)CC[C@@H]43)[C@@H]1CC[C@@H]2O	-	.	.	.	.	.	.	.
CCOc1ccc(C2SCC(=O)Nc3c2c(=O)[nH]n3C2CCCCCC2)cc1 (configuration not stated)	61.6	-	-	-	-	-	-	-
CC(C)(C)c1ccc(C(=O)C2CCCN(C3CCC3)C2)cc1 (configuration not stated)	64.7	-	-	-	-	-	-	-
CC12CCC3C(CCC4CC(=O)C(C(O)C(F)(F)F)CC43C)C1CCC2O (configuration not stated)	.	.	.	.	.	.	-	-
C[C@]12CCC3C(CC[C@H]4C[C@@H](O)CC[C@]34C)C1CC[C@@H]2OC(=O)[C@H](N)CCCCN (some centres not stated)	-	.	-	-	.	.	-	-
Oc1cccc(/C=N/NP(=S)(c2ccccc2)c2ccccc2)c1	-	-	-	-	-	-	.	.

Screens deposited in PubChem BioAssay by several laboratories.
